Measurements as given in ChEMBL document CHEMBL1687753, “Mitochondrial DNA depletion and respiratory chain activity in primary human subcutaneous adipocytes treated with nucleoside analogue reverse transcriptase inhibitors” (Antimicrob Agents Chemother, 2010).
Activity calls are given as the source filed them. No cut-off for these calls is given here.

How the values were obtained:
[1] = Toxicity in human subcutaneous preadipocytes assessed as decrease of cell viability measured every 5 days at 0.1 uM after 30 days using […]; type: cell-based; conditions: 720 h
Outline: (§1)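 Trypan blue exclusion counted by microscopy at each medium change every fifth day during 30 days of drug exposure in differentiating pooled preadipocytes. Final viability was calculated by excluding the cumulative percentage of dead cells. Five independent experiments.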

[2] = Toxicity in human subcutaneous preadipocytes assessed as decrease of C/EBPalpha expression at 3 uM after 18 days by RT-PCR analysis; type: cell-based; conditions: 432 h
Outline: (§2)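 Differentiating preadipocytes were harvested at day 18. RNA from three plates was pooled and reverse transcribed, and qRT-PCR was run with 42 cycles of 94/55/72°C. Values were normalized to transferrin receptor or beta-actin by standard curve. Triplicates from three independent experiments.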

[3] = test system: Homo sapiens; experiment: Inhibition of electron transport protein complex 5 in human subcutaneous preadipocytes at 0.1 uM after 30 to 60 days by photometric analysis; type: cell-based
Outline: (§3)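 Pooled primary human abdominal subcutaneous preadipocytes induced to differentiate with drug (DMSO vehicle, ≤0.1%) added at day 0 and kept to day 30 or 60. Cells sonicated twice for 10 s; substrates added to lysates and conversion by complexes I+III, II+III, IV, V and citrate synthase read photometrically at 37°C. Three independent experiments.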

[4] = test system: Homo sapiens; experiment: Inhibition of electron transport protein complex 4 in human subcutaneous preadipocytes at 0.1 uM after 30 to 60 days by photometric analysis; type: cell-based; outline: as §3
[5] = Toxicity in human subcutaneous preadipocytes assessed as decrease of mitochondrial DNA abundance at 0.1 uM after 30 days by RT-PCR analysis; type: cell-based; conditions: 720 h
Outline: (§4)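 mtDNA content of differentiated preadipocytes at day 30 or 60 of drug exposure was measured by real-time quantitative PCR with human-specific primers. Absolute copy numbers came from serial dilutions of plasmid standards. Three independent experiments.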

[6] = Toxicity in human subcutaneous preadipocytes assessed as decrease of mitochondrial DNA copy number per cell at 0.1 uM after 60 days by RT-PCR analysis; type: cell-based; design: scale not given: the % may be the effect or the level left; conditions: 1440 h; outline: as §4
[7] = test system: Homo sapiens; experiment: Inhibition of citrate synthase in human subcutaneous preadipocytes at 0.1 uM after 30 to 60 days by photometric analysis; type: cell-based; outline: as §3
[8] = Toxicity in human subcutaneous preadipocytes assessed as effect on mitochondrial mass at 0.1 uM after 30 days using […] by flow cytometry analysis; type: cell-based; conditions: 720 h
[9] = Toxicity in human subcutaneous preadipocytes assessed as acquisition of adipocyte shape at 0.1 uM after 30 days using oil red O fluorescence staining by conventional fluorescence microscopy; type: cell-based; conditions: 720 h
Outline: (§5)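 On day 30 of differentiation with drug present from day 0, cells were fixed in 10% formalin and stained with 0.21% oil red O. Staining was viewed by fluorescence and light microscopy. For quantification, dye was extracted with isopropanol and read at 495 nm, also adjusted for viable cell number. Five independent experiments.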

[10] = Toxicity in human subcutaneous preadipocytes assessed as decrease of insulin-sensitizing adipokine expression at 0.1 uM after 30 days by RT-PCR analysis; type: cell-based; conditions: 720 h
Outline: (§6)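 Adiponectin mRNA at day 30 was measured by qRT-PCR normalized to transferrin receptor or beta-actin, using pooled RNA and cDNA. Triplicates from three independent experiments.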

[11] = Toxicity in human subcutaneous preadipocytes assessed as decrease of adiponectin expression at 0.1 uM after 30 days by ELISA; type: cell-based; conditions: 720 h
Outline: (§7)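 Adiponectin secreted into the medium over days 25 to 30 of drug exposure in differentiating preadipocytes was measured by sandwich ELISA of culture supernatant. Three independent experiments.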

[12] = test system: Homo sapiens; experiment: Inhibition of electron transport protein complex 1/3 in human subcutaneous preadipocytes at 0.1 uM after 30 to 60 days by photometric analysis; type: cell-based; outline: as §3
[13] = Toxicity in human subcutaneous preadipocytes assessed as cell death at 0.1 uM after 30 days using […]; type: cell-based; conditions: 720 h; outline: as §1
[14] = Toxicity in fully differentiated human subcutaneous preadipocytes assessed as cell death at 0.1 uM after 30 days using […]; conditions: 720 h; outline: as §1
[15] = Toxicity in human subcutaneous preadipocytes assessed as decrease of C/EBPalpha expression at 0.1 uM after 18 days by RT-PCR analysis; type: cell-based; conditions: 432 h; outline: as §2
[16] = Toxicity in human subcutaneous preadipocytes assessed as effect on mitochondrial membrane potential at 0.1 uM after 30 days using JC-1 red/green fluorescence dye by flow cytometry analysis; type: cell-based; conditions: 720 h
Outline: (§8)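 Pooled primary human subcutaneous preadipocytes (passage ≤4) were differentiated with drug or DMSO vehicle from day 0 and cultured 30 days. Staining with the JC-1 kit was followed by flow cytometry, and the JC-1 red/green fluorescence intensity ratio was used as the membrane potential read-out. CCCP served as the depolarization control. Three independent experiments, means ± SEM.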

[17] = Toxicity in human subcutaneous preadipocytes assessed as decrease of PPARgamma expression at 3 uM after 18 days by RT-PCR analysis; type: cell-based; conditions: 432 h; outline: as §2
[18] = Toxicity in human subcutaneous preadipocytes assessed as decrease of mitochondrial DNA abundance at 0.1 uM after 60 days by RT-PCR analysis; type: cell-based; conditions: 1440 h; outline: as §4
[19] = Toxicity in human subcutaneous preadipocytes assessed as triacylglyceride droplets at 0.1 uM after 30 days using oil red O fluorescence staining by conventional fluorescence microscopy; type: cell-based; conditions: 720 h
Outline: (§9)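 Preadipocytes were differentiated with a hormone cocktail (IBMX for the first 7 days, dexamethasone, insulin, indomethacin; high-glucose DMEM for days 0–18), with drug or vehicle present from day 0 to day 30. Cells were fixed in 10% formalin, stained with 0.21% oil red O in 60% isopropanol, and imaged by fluorescence microscopy. Quantification was by isopropanol extraction at 495 nm, optionally adjusted for viable cells.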

[20] = test system: Homo sapiens; experiment: Inhibition of electron transport protein complex 2/3 in human subcutaneous preadipocytes at 0.1 uM after 30 to 60 days by photometric analysis; type: cell-based; outline: as §3
[21] = Toxicity in human subcutaneous preadipocytes assessed as decrease of cell cultures at 0.1 uM after 30 days using oil red O fluorescence staining by conventional fluorescence microscopy; type: cell-based; conditions: 720 h; outline: as §5
[22] = Toxicity in human subcutaneous preadipocytes assessed as decrease of PPARgamma expression at 0.1 uM after 18 days by RT-PCR analysis; type: cell-based; conditions: 432 h; outline: as §2
[23] = Toxicity in human subcutaneous preadipocytes assessed as decrease of cell viability measured every 5 days at 6 uM after 30 days using […]; type: cell-based; conditions: 720 h; outline: as §1
[24] = Toxicity in human subcutaneous preadipocytes assessed as effect on mitochondrial membrane potential at 6 uM after 30 days using JC-1 red/green fluorescence dye by flow cytometry analysis; type: cell-based; conditions: 720 h; outline: as §8
[25] = test system: Homo sapiens; experiment: Inhibition of citrate synthase in human subcutaneous preadipocytes at 6 uM after 30 to 60 days by photometric analysis; type: cell-based; outline: as §3
[26] = test system: Homo sapiens; experiment: Inhibition of electron transport protein complex 5 in human subcutaneous preadipocytes at 6 uM after 30 to 60 days by photometric analysis; type: cell-based; outline: as §3
[27] = Toxicity in human subcutaneous preadipocytes assessed as decrease of cell cultures at 6 uM after 30 days using oil red O fluorescence staining by conventional fluorescence microscopy; type: cell-based; conditions: 720 h; outline: as §5
[28] = Toxicity in human subcutaneous preadipocytes assessed as decrease of C/EBPalpha expression at 6 uM after 18 days by RT-PCR analysis; type: cell-based; design: scale not given: the % may be the effect or the level left; conditions: 432 h; outline: as §2
[29] = Toxicity in human subcutaneous preadipocytes assessed as cell death at 6 uM after 30 days using […]; type: cell-based; conditions: 720 h; outline: as §1
[30] = Toxicity in fully differentiated human subcutaneous preadipocytes assessed as cell death at 6 uM after 30 days using […]; conditions: 720 h; outline: as §1
[31] = Toxicity in human subcutaneous preadipocytes assessed as decrease of mitochondrial DNA abundance at 6 uM after 30 days by RT-PCR analysis; type: cell-based; conditions: 720 h; outline: as §4
[32] = Toxicity in human subcutaneous preadipocytes assessed as decrease of adiponectin expression at 6 uM after 30 days by ELISA; type: cell-based; conditions: 720 h; outline: as §7
[33] = Toxicity in human subcutaneous preadipocytes assessed as acquisition of adipocyte shape at 6 uM after 30 days using oil red O fluorescence staining by conventional fluorescence microscopy; type: cell-based; conditions: 720 h; outline: as §5
[34] = test system: Homo sapiens; experiment: Inhibition of electron transport protein complex 2/3 in human subcutaneous preadipocytes at 6 uM after 30 to 60 days by photometric analysis; type: cell-based; outline: as §3
[35] = Toxicity in human subcutaneous preadipocytes assessed as effect on mitochondrial mass at 6 uM after 30 days using […] by flow cytometry analysis; type: cell-based; conditions: 720 h
[36] = test system: Homo sapiens; experiment: Inhibition of electron transport protein complex 1/3 in human subcutaneous preadipocytes at 6 uM after 30 to 60 days by photometric analysis; type: cell-based; outline: as §3
[37] = test system: Homo sapiens; experiment: Inhibition of electron transport protein complex 4 in human subcutaneous preadipocytes at 6 uM after 30 to 60 days by photometric analysis; type: cell-based; outline: as §3
[38] = Toxicity in human subcutaneous preadipocytes assessed as decrease of PPARgamma expression at 6 uM after 18 days by RT-PCR analysis; type: cell-based; design: scale not given: the % may be the effect or the level left; conditions: 432 h; outline: as §2
[39] = Toxicity in human subcutaneous preadipocytes assessed as triacylglyceride droplets at 6 uM after 30 days using oil red O fluorescence staining by conventional fluorescence microscopy; type: cell-based; conditions: 720 h; outline: as §9
[40] = Toxicity in human subcutaneous preadipocytes assessed as decrease of insulin-sensitizing adipokine expression at 6 uM after 30 days by RT-PCR analysis; type: cell-based; conditions: 720 h; outline: as §6

Structure (SMILES): Nc1ccn([C@H]2CC[C@@H](CO)O2)c(=O)n1 [ZALCITABINE]
- Activity [1]: Toxic
- Activity [2]: Non-toxic
- inhibition [3]: inactive
- inhibition [4]: inactive
- Activity [5]: Toxic
- Activity [6]: 50%
- inhibition [7]: inactive
- Activity [8]: Non-toxic
- Activity [9]: Non-toxic
- Activity [10]: Non-toxic
- Activity [11]: Non-toxic
- inhibition [12]: inactive
- Activity [13]: Toxic
- Activity [14]: Toxic
- Activity [15]: Non-toxic
- Activity [16]: Non-toxic
- Activity [17]: Non-toxic
- Activity [18]: Toxic
- Activity [19]: Non-toxic
- inhibition [20]: inactive
- Activity [21]: Toxic
- Activity [22]: Non-toxic

Structure (SMILES): Cc1cn([C@H]2C[C@H](N=[N+]=[N-])[C@@H](CO)O2)c(=O)[nH]c1=O [ZIDOVUDINE]
- Activity [23]: Toxic
- Activity [24]: Non-toxic
- inhibition [25]: inactive
- inhibition [26]: inactive
- Activity [27]: Toxic
- Activity [28]: 40%
- Activity [29]: Toxic
- Activity [30]: Toxic
- Activity [31]: Non-toxic
- Activity [32]: Non-toxic
- Activity [33]: Non-toxic
- inhibition [34]: inactive
- Activity [35]: Non-toxic
- inhibition [36]: inactive
- inhibition [37]: inactive
- Activity [38]: 40%
- Activity [39]: Non-toxic
- Activity [40]: Non-toxic
